Screening data deposited in PubChem BioAssay by Johns Hopkins Ion Channel Center.
MrgX1 agonist: activates human MrgX1 receptor signaling; MrgX1-HEK293 cells, Fluo-4 calcium fluorescence, agonist mode; stronger effect = higher value; B-score at 10 µM; 0.44% of 310,000 active; AID 588627;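 active = calcium response B-score plate-corrected fluorescence ratio at least 3 library SD, with starting fluorescence B-score inside 5 SD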
Target sequence (Q96LB2 whole entry, looked up): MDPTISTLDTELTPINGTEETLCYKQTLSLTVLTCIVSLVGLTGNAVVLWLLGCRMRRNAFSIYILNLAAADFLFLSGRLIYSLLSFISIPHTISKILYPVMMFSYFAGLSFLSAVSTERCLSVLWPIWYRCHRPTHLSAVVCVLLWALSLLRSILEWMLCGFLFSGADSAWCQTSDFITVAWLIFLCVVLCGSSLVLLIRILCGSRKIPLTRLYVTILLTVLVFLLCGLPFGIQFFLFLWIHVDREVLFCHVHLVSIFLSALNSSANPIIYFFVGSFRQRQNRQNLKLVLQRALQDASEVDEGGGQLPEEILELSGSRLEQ
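Assay system: stable human MrgX1 HEK293 cell line. Quantity: 15,000 cells per well. Schedule: cells plated overnight, dye loaded 0.5 h 37 °C, 0.5 h room temperature. Detection: Fluo-4 NW calcium-flux fluorescence, kinetic read. Read-out basis: peak-minus-minimum fluorescence over baseline, converted to B scores. Control set: positive and negative control wells on each plate.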
MrgX1 antag: antagonists of human MrgX1 receptor; Q96LB2; MRGX1-HEK293 calcium flux, Fluo-4, BAM8-22 antagonism; stronger effect = lower value; B-score at 10 µM; 1.3% of 310,000 active; AID 588676;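 active = calcium-response B-score plate-corrected more than 3 library SD below zero, starting fluorescence within 5 deviations, no agonist response on first addition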;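 also: peak minus trough fluorescence over baseline after final BAM8-22 challenge near maximal dose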
MrgX1 allo act: allosterically activates human MrgX1 receptor signaling; Q96LB2; MrgX1-HEK293, Fluo-4 calcium flux, FDSS; stronger effect = higher value; B-score at 10 µM; 0.63% of 310,000 active;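 active = plate-corrected calcium response at least 3 library SD above typical, normal starting fluorescence, not activating the receptor alone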;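 also: compound read alongside a low EC10 to EC30 dose of BAM8-22 agonist; peak minus trough fluorescence over baseline measured at the second addition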
RGS4 act: potentiators or activators of RGS4; B-score at 10 µM; HEK293 M3R/inducible RGS4, carbachol calcium flux Fluo4; stronger effect = lower value; AID 463111; 0.92% of 310,000 active;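 active = B-score of the integrated calcium signal more than 4 SD below the library mean, with starting fluorescence not abnormally high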;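 also: negative B-score means reduced calcium response which marks RGS4 activation or potentiation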
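Reagent: ECmax carbachol challenge; Test system: M3R-expressing HEK293 line, RGS4 induced by doxycycline; Schedule: overnight RGS4 induction, 30 min dye load 37 °C, 20 min compound RT; Detection: calcium dye Fluo4 fluorescence; Read-out: Agonist-evoked peak-minus-minimum fluorescence over baseline, integrated ratio, B score.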
RGS4 inh: inhibitors of human RGS4 | B-score at 10 µM | 0.45% of 310,000 active | P49798 | HEK293 M3R/RGS4 inducible, Fluo-4 calcium flux; stronger effect = higher value; triggered by carbachol at its EC20;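 active = B-score, a plate-corrected calcium signal, over three deviations above library mean, with baseline fluorescence within five deviations of library mean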;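 also: RGS4 expression induced by doxycycline in cells with stable M3 receptor; B-score is computed from the integrated fluorescence ratio over baseline after carbachol; higher B-score means a larger calcium signal and so more RGS4 inhibition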
Numbers stand for hits; - = inactive; . = not tested or not shown. This is a sample that favours compounds with a hit; in the whole collection about 3.5% have one here.

SMILES	MrgX1 agonist	MrgX1 antag	MrgX1 allo act	RGS4 act	RGS4 inh
N/C(=N\OC(=O)c1ccc(Cl)c(Cl)c1)c1cccc(CSc2ccccn2)c1	-	-	-	-7.5	-
COc1cc(CNCc2cccs2)ccc1OCc1ccccc1	-	-	-	-7.1	-
CCc1nnc(NC(=O)c2cccc(C(=O)Nc3nnc(CC)s3)n2)s1	-	-	27	-	-
CCOC(=O)N1CCN(c2cc(=O)n(-c3cccc(Br)c3)c(=O)[nH]2)CC1	-	-	-	-	-
CC(C)CCC(CC(C)O)c1n[nH]c(=S)n1-c1ccccc1 (stereo not drawn)	-	-4.9	-	-	-
O=C(Oc1ccccc1)N1CCCC1	-	-	-	-	-
O=C(O)c1ccc(/C=C2/SC(=S)N(Cc3ccccc3)C2=O)cc1	-	-	-	-	-
O=C(O)Cn1nc(-c2ccccc2)ccc1=O	-	-	-	-	-
Cc1cc(OCC(=O)NNC(=S)NC(=O)c2cccs2)ccc1Cl	-	-	8.41	-7.8	-
CCC(Oc1ccccc1OC)C(=O)Nc1ccc2c(c1)OCO2 (stereo not drawn)	-	-	-	-	-
COc1ccccc1OCCOCCOc1ccc(C)cc1[N+](=O)[O-]	-	-7.02	-	-	-
NCC/C=C1/c2ccccc2CSc2ccccc21	-	-	-	-7.01	-
CCOc1c(C)cnc2c1c(=O)n(Cc1ccccc1F)c(=O)n2C	-	-	-	-	-
CCOc1ccc(N=C2C(=O)N(CN3CCOCC3)c3ccccc32)cc1	33.1	-	-	-	-
COc1cc(CNCCSc2nnnn2C)cc(Br)c1OCc1ccccc1F	-	-	-	-	-
Cc1cccn2c(=O)c3cc(C(=O)NCCc4ccccc4)c(=N)n(Cc4ccco4)c3nc12	-	-	-	-8.6	-
O/C=c1\ccc2cccc3nc(C(F)(F)F)nc1c23	-	-	-	-	-
Cc1ccc([C@@H]2CC=C(C(=O)O)[C@H](c3ccc(F)cc3)N2S(=O)(=O)c2ccc(C)cc2)cc1	-	-	-	.	.
COc1cc(CNCCO)cc(Br)c1OCc1cccs1	-	-	-	-	-
CCCOc1ccc(C(=O)NNC(=S)NC(=O)c2cc(-c3ccccc3)nc3ccccc23)cc1	-	-4.71	-	-9.33	-
COc1ccc(-c2csc(NC(=O)COc3ccc(N(C)S(=O)(=O)c4ccc(C)cc4)cc3)n2)cc1	-	-	-	-	-
Cc1cc(N2CCOCC2)nc2ccc(NC(=O)CCC(=O)N3CCN(c4cccc(C(F)(F)F)c4)CC3)cc12	-	-	-	-	-
CCOc1ccc(N2CC(C(=O)N3CCN(C(=O)c4ccco4)CC3)CC2=O)cc1 (stereo not drawn)	-	-	-	-	-
Cc1ccc(C(=O)OCC(=O)Nc2sc3c(c2C#N)CCCC3)cc1NC(=O)c1ccco1	-	-	-	-7.5	-
C/C=N/NC(=O)CCNC(=O)c1ccccc1	-	-	-	-	-
SMILES	MrgX1 agonist	MrgX1 antag	MrgX1 allo act	RGS4 act	RGS4 inh
Cc1cccc(CN2C(=O)/C(=C\c3ccc(C(=O)NCCN4CCOCC4)cc3)Sc3ccccc32)c1	-	-	-	-7.32	-
Cc1nc(CNS(=O)(=O)c2cccs2)cs1	-	-	-	-	-
CC(=O)c1cn(-c2ccc(Cl)cc2)c(=O)n(Cc2ccc(F)cc2)c1=O	-	-7.9	-	-	-
CC1CCCN(C(=O)Cc2cn(Cc3cccc(Cl)c3)c3ccccc23)C1 (stereo not drawn)	-	-	-	-7.4	-
CC(=O)Nc1ccc(/C=N/N2C(=O)NC(C)(c3ccc(OC(F)F)cc3)C2=O)cc1 (stereo not drawn)	31	-	-	-7	-
Cc1ccc(-c2nnn(CC(=O)N3CCN(c4ccccc4)CC3)n2)o1	-	-	-	-7.6	-
COc1ccc(OC)c(CN2CCN(C(=O)c3cc4ccccc4cc3O)CC2)c1	-	-	-	-	-
COc1ccc(NC(=O)C(C)N2C(=O)C3CC=C(Cl)CC3C2=O)cc1 (stereo not drawn)	-	-	-	-	-
CCOC(=O)C1CCN(C(=O)COC(=O)CSc2ccc(C(N)=O)cc2[N+](=O)[O-])CC1	-	-	-	-	-
COc1ccc(-c2cc(N)n(S(=O)(=O)c3c(F)c(F)c(F)c(F)c3F)n2)cc1OC	-	-6.9	-	-	-
COc1ccc(CN(CCC(c2ccc(F)cc2)C2CCOC(C)(C)C2)C(=O)c2ccco2)cc1 (stereo not drawn)	-	-	-	-8.17	-
O=C(N/N=C/C=C/c1ccccc1)C(O)c1ccccc1 (stereo not drawn)	-	-5.9	-	-	-
